Legend:
[1] = Stability in human serum assessed as intact peptide level at 37 degC incubated for 72 hrs by RP-HPLC analysis; format: ADME, cell-free; details: read-out: Drug uptake
Procedure, shortened: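 125I-labeled peptide was incubated in human serum at 37 °C for up to 72 h. Aliquots were run by RP-HPLC (RP-18 column, ethanol/0.05 M sodium acetate pH 5.5 gradient, 1 mL/min), and intact peptide was expressed as percentage of injected activity.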

[2] = Drug uptake in MDM2-amplified human SJSA-1 cells expressing wild type p53 at 5 to 50 uM incubated for 30 mins; format: ADME, cell-based; details: sjsa-1, 0.5 h, dose 5-50 µM
Procedure, shortened: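 For uptake kinetics, SJSA-1 cells in serum-free RPMI-1640 were incubated 30–120 min with 125I-labeled peptide, with or without 50 μM unlabeled parent peptide. Cells were washed with PBS and lysed, and uptake was normalized to protein (%/mg protein). Triplicates, mean ± SD.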

[3] = Drug uptake in MDM2-amplified human SJSA-1 cells expressing wild type p53 assessed as initially bound radioactivity incubated for 0.5 hrs subsequently re-incubating the cells with fresh medium for up to 2 hrs; format: ADME, cell-based; details: sjsa-1, 0.5 h
Procedure, shortened: (§1)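 SJSA-1 cells were loaded with 125I-labeled peptide for 1 h, then reincubated in fresh medium for 0.5–2 h. Cell-retained activity and cumulative release into the supernatant were expressed as percentage of initially bound activity.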

[4] = Drug uptake in MDM2-amplified human SJSA-1 cells expressing wild type p53 assessed as released into supernatant incubated for 0.5 hrs subsequently re-incubating the cells with fresh medium for up to 2 hrs; format: ADME, cell-based; details: sjsa-1, 0.5 h; procedure, shortened: as §1
[5] = Drug uptake in MDM2-amplified human SJSA-1 cells expressing wild type p53 assessed as initially bound radioactivity incubated for 2 hrs subsequently re-incubating the cells with fresh medium for up to 2 hrs; format: ADME, cell-based; details: sjsa-1, 2 h; procedure, shortened: as §1
[6] = Biodistribution in Liver of athymic mouse xenografted with human SJSA-1 cells at 166.5 kBq, iv after 30 mins by automated gamma counting method; format: ADME, organism-based; details: in vivo, 0.5 h
Procedure, shortened: (§2)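 125I-labeled peptide (166.5 kBq in 100 μL) was injected via tail vein into athymic mice bearing flank SJSA-1 xenografts, n = 5 per time point. Tumors, blood and major organs were gamma-counted at 0.5, 2, 6 and 24 h post-injection. Values are %ID/g.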

[7] = Biodistribution in Spleen of athymic mouse xenografted with human SJSA-1 cells at 166.5 kBq, iv after 30 mins by automated gamma counting method; format: ADME, organism-based; details: in vivo, 0.5 h; procedure, shortened: as §2
[8] = Biodistribution in Heart of athymic mouse xenografted with human SJSA-1 cells at 166.5 kBq, iv after 30 mins by automated gamma counting method; format: ADME, organism-based; details: in vivo, 0.5 h; procedure, shortened: as §2
[9] = Biodistribution in Urinary bladder of athymic mouse xenografted with human SJSA-1 cells at 166.5 kBq, iv after 30 mins by automated gamma counting method; format: ADME, organism-based; details: in vivo, 0.5 h
Procedure, shortened: (§3)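 Athymic mice bearing flank SJSA-1 xenografts received 125I-SIB-labeled peptide (166.5 kBq, 100 μL) by tail vein; groups of five per time point. Tumor, blood and organs were taken at 0.5–24 h and counted by gamma counter; values expressed as %ID/g.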

[10] = Biodistribution in Stomach of athymic mouse xenografted with human SJSA-1 cells at 166.5 kBq, iv after 30 mins by automated gamma counting method; format: ADME, organism-based; details: in vivo, 0.5 h; procedure, shortened: as §3
[11] = Biodistribution in Small intestine of athymic mouse xenografted with human SJSA-1 cells at 166.5 kBq, iv after 30 mins by automated gamma counting method; format: ADME, organism-based; details: in vivo, 0.5 h; procedure, shortened: as §2
[12] = Biodistribution in Bone of athymic mouse xenografted with human SJSA-1 cells at 166.5 kBq, iv after 30 mins by automated gamma counting method; format: ADME, organism-based, Bone element; details: in vivo, 0.5 h; procedure, shortened: as §2
[13] = Biodistribution in Spleen of athymic mouse xenografted with human SJSA-1 cells at 166.5 kBq, iv after 2 hrs by automated gamma counting method; format: ADME, organism-based; details: in vivo; procedure, shortened: as §2
[14] = Biodistribution in Small intestine of athymic mouse xenografted with human SJSA-1 cells at 166.5 kBq, iv after 2 hrs by automated gamma counting method; format: ADME, organism-based; details: in vivo; procedure, shortened: as §2
[15] = Biodistribution in Thyroid of athymic mouse xenografted with human SJSA-1 cells at 166.5 kBq, iv after 2 hrs by automated gamma counting method; format: ADME, organism-based, Thyroid gland; details: in vivo; procedure, shortened: as §3
[16] = Biodistribution in Muscle of athymic mouse xenografted with human SJSA-1 cells at 166.5 kBq, iv after 2 hrs by automated gamma counting method; format: ADME, organism-based, Muscle tissue; details: in vivo; procedure, shortened: as §2
[17] = Biodistribution in Blood of athymic mouse xenografted with human SJSA-1 cells at 166.5 kBq, iv after 2 hrs by automated gamma counting method; format: ADME, organism-based; details: in vivo; procedure, shortened: as §2
[18] = Biodistribution in Liver of athymic mouse xenografted with human SJSA-1 cells at 166.5 kBq, iv after 6 hrs by automated gamma counting method; format: ADME, organism-based; details: in vivo; procedure, shortened: as §2
[19] = Biodistribution in Stomach of athymic mouse xenografted with human SJSA-1 cells at 166.5 kBq, iv after 6 hrs by automated gamma counting method; format: ADME, organism-based; details: in vivo; procedure, shortened: as §3
[20] = Biodistribution in Muscle of athymic mouse xenografted with human SJSA-1 cells at 166.5 kBq, iv after 6 hrs by automated gamma counting method; format: ADME, organism-based, Muscle tissue; details: in vivo; procedure, shortened: as §2
[21] = Biodistribution in Blood of athymic mouse xenografted with human SJSA-1 cells at 166.5 kBq, iv after 6 hrs by automated gamma counting method; format: ADME, organism-based; details: in vivo; procedure, shortened: as §2
[22] = Biodistribution in Bone of athymic mouse xenografted with human SJSA-1 cells at 166.5 kBq, iv after 6 hrs by automated gamma counting method; format: ADME, organism-based, Bone element; details: in vivo; procedure, shortened: as §2
[23] = Biodistribution in Brain of athymic mouse xenografted with human SJSA-1 cells at 166.5 kBq, iv after 6 hrs by automated gamma counting method; format: ADME, organism-based; details: in vivo; procedure, shortened: as §2
[24] = Biodistribution in Liver of athymic mouse xenografted with human SJSA-1 cells at 166.5 kBq, iv after 24 hrs by automated gamma counting method; format: ADME, organism-based; details: in vivo; procedure, shortened: as §2
[25] = Biodistribution in Spleen of athymic mouse xenografted with human SJSA-1 cells at 166.5 kBq, iv after 24 hrs by automated gamma counting method; format: ADME, organism-based; details: in vivo; procedure, shortened: as §2
[26] = Biodistribution in Heart of athymic mouse xenografted with human SJSA-1 cells at 166.5 kBq, iv after 24 hrs by automated gamma counting method; format: ADME, organism-based; details: in vivo; procedure, shortened: as §2
[27] = Biodistribution in Kidney of athymic mouse xenografted with human SJSA-1 cells at 166.5 kBq, iv after 24 hrs by automated gamma counting method; format: ADME, organism-based; details: in vivo; procedure, shortened: as §2
[28] = Biodistribution in Stomach of athymic mouse xenografted with human SJSA-1 cells at 166.5 kBq, iv after 24 hrs by automated gamma counting method; format: ADME, organism-based; details: in vivo; procedure, shortened: as §3
[29] = Biodistribution in Small intestine of athymic mouse xenografted with human SJSA-1 cells at 166.5 kBq, iv after 24 hrs by automated gamma counting method; format: ADME, organism-based; details: in vivo; procedure, shortened: as §2
[30] = Biodistribution in Large intestine of athymic mouse xenografted with human SJSA-1 cells at 166.5 kBq, iv after 24 hrs by automated gamma counting method; format: ADME, organism-based; details: in vivo; procedure, shortened: as §2
[31] = Biodistribution in Tumor of athymic mouse xenografted with human SJSA-1 cells at 166.5 kBq, iv after 24 hrs by automated gamma counting method; format: ADME, organism-based, Neoplasm; details: in vivo; procedure, shortened: as §3
[32] = Biodistribution in Skin of athymic mouse xenografted with human SJSA-1 cells at 166.5 kBq, iv after 24 hrs by automated gamma counting method; format: ADME, organism-based, Skin of body; details: in vivo; procedure, shortened: as §2
[33] = Biodistribution in Brain of athymic mouse xenografted with human SJSA-1 cells at 166.5 kBq, iv after 24 hrs by automated gamma counting method; format: ADME, organism-based; details: in vivo; procedure, shortened: as §2

CC(=O)NC(CCCCNC(=O)c1cccc([125I])c1)C(=O)NCCCCCC(=O)N[C@H](C(=O)N[C@@H](CO)C(=O)N[C@@H](Cc1ccccc1)C(=O)N[C@@]1(C)CCCCCC/C=C/CCC[C@@](C)(C(=O)N[C@@H](CCC(=O)O)C(=O)N[C@@H](CC(N)=O)C(=O)N[C@@H](Cc2ccccc2)C(N)=O)NC(=O)[C@H](CC(C)C)NC(=O)[C@H](CC(C)C)NC(=O)[C@H](C)NC(=O)[C@H](Cc2c[nH]c3ccccc23)NC(=O)[C@H](Cc2ccc(O)cc2)NC(=O)[C@H](CCC(=O)O)NC1=O)[C@@H](C)O (stereo partly drawn)
remaining at 72 h [1]: 96%
Drug uptake [2]: 104 %/mg protein
Drug uptake [3]: 83.1%
Drug uptake [4]: 16.9%
Drug uptake [5]: 62%
Drug uptake [6]: 13.52 % ID/g
Drug uptake [7]: 1.29 % ID/g
Drug uptake [8]: 2.52 % ID/g
Drug uptake [9]: 0.61 % ID/g
Drug uptake [10]: 0.34 % ID/g
Drug uptake [11]: 0.43 % ID/g
Drug uptake [12]: 0.38 % ID/g
Drug uptake [13]: 1.8 % ID/g
Drug uptake [14]: 2.17 % ID/g
Drug uptake [15]: 1.14 % ID/g
Drug uptake [16]: 0.24 % ID/g
Drug uptake [17]: 6.84 % ID/g
Drug uptake [18]: 11.41 % ID/g
Drug uptake [19]: 1.9 % ID/g
Drug uptake [20]: 0.25 % ID/g
Drug uptake [21]: 5.12 % ID/g
Drug uptake [22]: 0.29 % ID/g
Drug uptake [23]: 0.2 % ID/g
Drug uptake [24]: 4.72 % ID/g
Drug uptake [25]: 0.58 % ID/g
Drug uptake [26]: 0.37 % ID/g
Drug uptake [27]: 0.63 % ID/g
Drug uptake [28]: 0.84 % ID/g
Drug uptake [29]: 0.86 % ID/g
Drug uptake [30]: 1.87 % ID/g
Drug uptake [31]: 0.36 % ID/g
Drug uptake [32]: 0.52 % ID/g
Drug uptake [33]: 0.02 % ID/g
